According to ChEMBL document CHEMBL4342508, “Discovery and Pharmacokinetics of Sulfamides and Guanidines as Potent Human Arginase 1 Inhibitors” (ACS Med Chem Lett, 2020):

Tests used:
Conditions in all cases: in vivo
[1] = Oral bioavailability in Sprague-Dawley rat at 10 mg/kg measured up to 24 hrs by LC-MS/MS analysis; assay type: ADME, organism-based
[2] = Clearance in Sprague-Dawley rat at 3 mg/kg, iv measured up to 24 hrs by LC-MS/MS analysis; assay type: ADME, organism-based
[3] = Clearance in rat; assay type: ADME
[4] = Oral bioavailability in rat; assay type: ADME, organism-based
In short: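 Male Sprague–Dawley rats were dosed at 3 mg/kg i.v. and 10 mg/kg p.o., and plasma concentrations were followed over time for up to 24 h after dosing. Oral bioavailability comes from the p.o. versus i.v. plasma exposure profiles.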

[5] = Mean residence time in BALB/c mouse at 3 mg/kg, iv measured up to 24 hrs by LC-MS/MS analysis; assay type: ADME, organism-based
[6] = Mean residence time in Sprague-Dawley rat at 3 mg/kg, iv measured up to 24 hrs by LC-MS/MS analysis; assay type: ADME, organism-based
In short: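 Male Sprague–Dawley rats dosed with the hydrochloride salt at 3 mg/kg i.v. or 10 mg/kg p.o.; plasma concentration–time profiles followed over 24 h, with PK parameters derived from them. Oral bioavailability comes from comparing the p.o. and i.v. arms.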

Work on `N[C@@H](CCCCB(O)O)C(=O)O` yielded a bioavailability [1] of 89% and a clearance [2] of 2.3 mL/min/kg.
For `C[C@H](N)C(=O)N1C[C@H](CCCB(O)O)[C@](N)(C(=O)O)C1`, the clearance [3] was 10 mL/min/kg and the bioavailability [4] was 52%.
For `NC(CCCCB(O)O)(CNS(N)(=O)=O)C(=O)O` (configuration not stated), the MRT [5] was 48.6 min.
`N=C(N)NCC(N)(CCCCB(O)O)C(=O)O` (configuration not stated) showed an MRT [5] of 15.6 min.
For `N=C(N)NC[C@](N)(CCCCB(O)O)C(=O)O`, the MRT [6] was 715 min.
